Test system: not listed separately
Experiment: Effective Concentration of compound to inhibit the growth of human RXF-631L cells
Format: functional, cell-based
Details: not given

Row | Structure (SMILES) | EC50
1 | CC(C)C(=O)SCCCCCCC(=O)Nc1nc(-c2ccccc2)cs1 | 2.4 µM

Target: Histone deacetylase (Homo sapiens) (UniProt Q13547+O15379+Q9UBN7+Q92769+Q9UQL6+Q8WUI4+Q9BY41+Q96DB2+P56524+Q9UKV0+Q969S8)
Details: at 100 µM

Row | inhibition | Structure (SMILES)
2 | 85% | CC(=O)SCCCCCCC(=O)Nc1ccccc1
3 | 14% | O=C(CCCCCCS(=O)(=O)NO)Nc1ccccc1
4 | 11% | CSCCCCCCC(=O)Nc1ccccc1
5 | 14% | C#CCNCCCCCC(=O)Nc1ccccc1
6 | 0% | C#CCN(CC#C)CCCCCC(=O)Nc1ccccc1

Target: Histone deacetylase
Experiment: Inhibitory concentration against human histone deacetylase
Format: protein assay
Details: not given

Row | IC50 | Structure (SMILES)
7 | > 100 µM | O=C(CCCCCCS(=O)(=O)NO)Nc1ccccc1
8 | > 100 µM | CSCCCCCCC(=O)Nc1ccccc1
9 | > 100 µM | NCC(=O)NCCCCCC(=O)Nc1ccccc1
10 | > 100 µM | O=C(CO)NCCCCCC(=O)Nc1ccccc1
11 | 2.8 µM | O=CN(O)CCCCCCCC(=O)Nc1ccccc1
12 | > 100 µM | C#CCNCCCCCC(=O)Nc1ccccc1
13 | > 100 µM | C#CCN(CC#C)CCCCCC(=O)Nc1ccccc1

Row | Structure (SMILES) | IC50
14 | O=C(CCCCCCS)Nc1nc2ccccc2s1 | 0.34 µM
15 | CNC(=O)C(=O)CCCCCCC(=O)Nc1ccccc1 | 0.34 µM

Same assay, conditions: read-out: IC50

Row | IC50 | Structure (SMILES)
16 | 1.1 µM | O=C(CCCCCCS)Nc1ccc(-c2ccccc2)cc1
17 | 0.17 µM | O=C(CCCCCCS)Nc1nc(-c2ccccc2)cs1
18 | 1.2 µM | CN(C)c1ccc(NC(=O)CCCCCCS)cc1
19 | 0.62 µM | O=C(CCCCCCS)Nc1ccc(Oc2ccccc2)cc1
20 | 0.1 µM | O=C(NCCCCCCS)c1cc2ccccc2[nH]1
21 | 0.61 µM | CN(C)c1ccc(C(=O)NCCCCCCS)cc1
22 | 0.36 µM | O=C(NCCCCCCS)c1ccccc1
23 | 11 µM | SCCCCCCOc1ccccc1

Row | Structure (SMILES) | IC50
24 | O=C(CCCCCCS)Nc1cccnc1 | 0.11 µM
25 | O=C(CCCCCCS)Nc1cccc(Oc2ccccc2)c1 | 0.21 µM
26 | O=C(NCCCCCCS)c1ccc2ccccc2c1 | 0.085 µM
27 | O=C(CCCCCCS)Nc1cccc(-c2ccccc2)c1 | 0.075 µM

Test system: NCI-H460
Experiment: Inhibition of human lung cancer NCI-H460 cell growth
Format: functional, cell-based
Details: not given
How it was run: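 Cells seeded at 1500/well, 37 °C; after 24 h exposed to compounds at various concentrations in 10% FBS RPMI-1640, 37 °C, 5% CO₂, 48 h. Stained with 0.5 mg/mL methylene blue, room temperature, 30 min; dye dissolved in 3% aqueous HCl, absorbance at 660 nm. EC₅₀ reported as mean of at least two experiments.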

Row | EC50 | Structure (SMILES)
28 | 12 µM | CC(C)C(=O)SCCCCCCNC(=O)c1ccc2ccccc2c1
29 | 8 µM | CC(C)C(=O)SCCCCCCC(=O)Nc1cnc2ccccc2c1
30 | 27 µM | O=C(CCCCCCSC(=O)C1CC1)Nc1ccccc1
31 | 24 µM | O=C(CCCCCCSC(=O)c1ccc([N+](=O)[O-])cc1)Nc1ccccc1
32 | 4.1 µM | CC(C)C(=O)SCCCCCCNC(=O)c1cc2ccccc2o1
33 | 9.5 µM | CC(C)C(=O)SCCCCCCC(=O)Nc1nc2ccccc2s1
34 | 36 µM | CC(=O)SCCCCCCC(=O)Nc1ccccc1
35 | 25 µM | CC(C)(C)C(=O)OCSCCCCCCC(=O)Nc1ccccc1
36 | 21 µM | O=C(CCCCCCSC(=O)C1CCCC1)Nc1ccccc1
37 | 22 µM | CCCC(=O)SCCCCCCC(=O)Nc1ccccc1
38 | 2.9 µM | CC(C)C(=O)SCCCCCCC(=O)Nc1cccnc1
39 | 28 µM | CCC(=O)SCCCCCCC(=O)Nc1ccccc1
40 | 25 µM | CC(C)C(=O)SCCCCCCC(=O)Nc1cccc(Oc2ccccc2)c1
41 | > 50 µM | CC(C)(C)C(=O)SCCCCCCC(=O)Nc1ccccc1
42 | 2.8 µM | CC(C)C(=O)SCCCCCCC(=O)Nc1cccc(-c2ccccc2)c1
43 | > 50 µM | O=C(CCCCCCSSCCCCCCC(=O)Nc1ccccc1)Nc1ccccc1
44 | 12 µM | CC(C)C(=O)SCCCCCCNC(=O)c1cc2ccccc2[nH]1
